# Experiments:
# T47D [1] = assay: Growth inhibition of human T47D cells assessed as BrdU incorporation at 174.6 uM after 72 hrs by spectrophotometry; type: functional; settings: read-out: GI
# Method in brief: (§1)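 Each cell line was seeded at 10⁴ cells per mL and preincubated. Test agents were dissolved in DMSO, added at two examined concentrations (10 and 50 per mL by mass), and incubated for 72 h. The end-point was BrdU labeling and detection kit III read on an ELISA reader. Percent growth inhibition was calculated against untreated controls, in triplicate.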
# Jurkat [2] = assay: Cytotoxicity against human Jurkat cells assessed as cell viability at 100 uM after 24 hrs by MTT assay relative to control; type: functional; settings: read-out: Activity
# Method in brief: (§2)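 Jurkat T-cell leukaemia line grown in RPMI 1640 with 10% FBS, 2 mM L-glutamine and gentamycin at 37 °C, 5% CO2, kept in log phase. Compounds were dissolved in DMSO and applied for 24 h. Cells were washed in HEPES-buffered medium (pH 7.4) and given MTT at 0.5 mg/mL for 45 min at 37 °C. Formazan was dissolved in DMSO and read at 570 nm. Viability is % of control, from three independent measurements.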
# Vero [3] = assay: Growth inhibition of african green monkey Vero cells assessed as BrdU incorporation at 34.9 uM after 72 hrs by spectrophotometry; type: cell-based; settings: chlorocebus sabaeus
# Method in brief: (§3)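 Cells were seeded at 10⁴ cells/mL and preincubated. Compounds were dissolved in DMSO and added at two fixed concentrations, then incubated for 72 h. End-point was BrdU labelling with ELISA detection, read spectrophotometrically. Result is % growth inhibition versus untreated controls. Triplicates.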
# [4] = Growth inhibition of HSF cells assessed as BrdU incorporation at 174.6 uM after 72 hrs by spectrophotometry; type: cell-based; settings: human; method in brief: as §3
# [5] = Growth inhibition of african green monkey Vero cells assessed as BrdU incorporation at 174.6 uM after 72 hrs by spectrophotometry; type: cell-based; settings: chlorocebus sabaeus, read-out: GI; method in brief: as §3
# [6] = Cytotoxicity against HSF cells assessed as cell viability at 50 uM after 24 hrs by MTT assay relative to control; type: cell-based; settings: human, read-out: Activity
# Method in brief: (§4)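 Normal human skin fibroblasts (HSF, primary line) were exposed to DMSO-dissolved compound for 24 h. Viability was read by MTT tetrazolium reduction and expressed against untreated control set at 100%.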
# Jurkat [7] = assay: Cytotoxicity against human Jurkat cells assessed as cell viability at 1 uM after 24 hrs by MTT assay relative to control; type: functional; settings: read-out: Activity; method in brief: as §2
# [8] = Growth inhibition of human LS180 cells assessed as BrdU incorporation at 174.6 uM after 72 hrs by spectrophotometry; type: functional; settings: LS180, 72 h, read-out: GI; method in brief: as §3
# SiHa [9] = assay: Growth inhibition of human SiHa cells assessed as BrdU incorporation at 174.6 uM after 72 hrs by spectrophotometry; type: functional; settings: read-out: GI; method in brief: as §3
# [10] = Cytotoxicity against HSF cells assessed as cell viability at 100 uM after 24 hrs by MTT assay relative to control; type: cell-based; settings: human, read-out: Activity; method in brief: as §4
# SiHa [11] = assay: Growth inhibition of human SiHa cells assessed as BrdU incorporation at 34.9 uM after 72 hrs by spectrophotometry; type: functional; settings: read-out: GI; method in brief: as §3
# [12] = Growth inhibition of HSF cells assessed as BrdU incorporation at 34.9 uM after 72 hrs by spectrophotometry; type: cell-based; settings: human, read-out: GI; method in brief: as §3
# Jurkat [13] = assay: Cytotoxicity against human Jurkat cells assessed as cell viability at 50 uM after 24 hrs by MTT assay relative to control; type: functional; settings: read-out: Activity; method in brief: as §2
# [14] = Cytotoxicity against HSF cells assessed as cell viability at 1 uM after 24 hrs by MTT assay relative to control; type: cell-based; settings: human, read-out: Activity; method in brief: as §4
# [15] = Growth inhibition of human LS180 cells assessed as BrdU incorporation at 34.9 uM after 72 hrs by spectrophotometry; type: functional; settings: LS180, 72 h, read-out: GI; method in brief: as §3
# T47D [16] = assay: Growth inhibition of human T47D cells assessed as BrdU incorporation at 34.9 uM after 72 hrs by spectrophotometry; type: functional; settings: read-out: GI; method in brief: as §1
# T47D [17] = assay: Growth inhibition of human T47D cells assessed as BrdU incorporation at 183.6 uM after 72 hrs by spectrophotometry; type: functional; settings: read-out: GI; method in brief: as §1
# T47D [18] = assay: Growth inhibition of human T47D cells assessed as BrdU incorporation at 36.7 uM after 72 hrs by spectrophotometry; type: functional; settings: read-out: GI; method in brief: as §1
# SiHa [19] = assay: Growth inhibition of human SiHa cells assessed as BrdU incorporation after 72 hrs by spectrophotometry; type: functional, cell-based
# Method in brief: (§5)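 Cancer cells were seeded at 10⁴ cells/mL, preincubated, then exposed for 72 h to DMSO-dissolved compound. Growth was read by BrdU labelling with ELISA spectrophotometry. IC50 was taken from 72 h dose–survival curves. Triplicates.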
# [20] = Growth inhibition of HSF cells assessed as BrdU incorporation at 183.6 uM after 72 hrs by spectrophotometry; type: cell-based; settings: human, read-out: GI; method in brief: as §3
# [21] = Growth inhibition of human LS180 cells assessed as BrdU incorporation at 36.7 uM after 72 hrs by spectrophotometry; type: functional; settings: LS180, 72 h, read-out: GI; method in brief: as §3
# Jurkat [22] = assay: Cytotoxicity against human Jurkat cells assessed as decrease in cell viability after 24 hrs by MTT assay; type: functional, cell-based
# Method in brief: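 Jurkat cells grown in RPMI 1640/10% FBS at 37 °C, 5% CO2, with 24 h exposure to DMSO-dissolved compound. Read-out was MTT reduction: 0.5 mg/mL in HEPES-buffered medium for 45 min, formazan in DMSO, absorbance at 570 nm. IC50 was taken from 24 h dose–survival curves.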
# [23] = Growth inhibition of human LS180 cells assessed as BrdU incorporation at 183.6 uM after 72 hrs by spectrophotometry; type: functional; settings: LS180, 72 h, read-out: GI; method in brief: as §3
# [24] = Growth inhibition of african green monkey Vero cells assessed as BrdU incorporation at 183.6 uM after 72 hrs by spectrophotometry; type: cell-based; settings: chlorocebus sabaeus, read-out: GI; method in brief: as §3
# [25] = Growth inhibition of HSF cells assessed as BrdU incorporation at 36.7 uM after 72 hrs by spectrophotometry; type: cell-based; settings: human, read-out: GI; method in brief: as §3
# [26] = Growth inhibition of human LS180 cells assessed as BrdU incorporation after 72 hrs by spectrophotometry; type: functional, cell-based; settings: LS180, 72 h; method in brief: as §5
# T47D [27] = assay: Growth inhibition of human T47D cells assessed as BrdU incorporation after 72 hrs by spectrophotometry; type: functional, cell-based; method in brief: as §5
# SiHa [28] = assay: Growth inhibition of human SiHa cells assessed as BrdU incorporation at 36.7 uM after 72 hrs by spectrophotometry; type: functional; settings: read-out: GI; method in brief: as §3
# Mus musculus = assay: Neurotoxicity in ip dosed Swiss albino mouse assessed as impair in motor coordination at 0.1 LD50 concentration by rotarod test; type: toxicity, organism-based; settings: in vivo
# Method in brief: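 Male Albino Swiss mice (20-25 g), housed 8-10 per cage at 20 ± 1 °C on a 12/12 h light-dark cycle with food and water ad libitum. Randomized groups of 10. Compound given i.p. as a suspension in 3% Tween 80 at 10 mL kg^-1; controls received the same volume of vehicle. Tests run 8 a.m.-3 p.m.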
# SiHa [29] = assay: Growth inhibition of human SiHa cells assessed as BrdU incorporation at 183.6 uM after 72 hrs by spectrophotometry; type: functional; settings: read-out: GI; method in brief: as §3
# Vero [30] = assay: Growth inhibition of african green monkey Vero cells assessed as BrdU incorporation at 36.7 uM after 72 hrs by spectrophotometry; type: cell-based; settings: chlorocebus sabaeus; method in brief: as §3
smiles,measurement,setting,value
Cc1ccc(N2CCn3c2nnc(C(=O)NN)c3=O)cc1,inhibition of growth at 174.6 µM,T47D [1],8%
same,viability at 100 µM,Jurkat [2],79%
same,growth inhibition (GI),Vero [3],2%
same,growth inhibition (GI),[4],0%
same,"inhibition at 72 h, 174.6 µM",[5],0%
same,"viability at 24 h, 50 µM",[6],111%
same,viability at 1 µM,Jurkat [7],93%
same,inhibition of growth at 174.6 µM,[8],14%
same,inhibition of growth at 174.6 µM,SiHa [9],9%
same,"viability at 24 h, 100 µM",[10],95%
same,inhibition of growth at 34.9 µM,SiHa [11],11%
same,"inhibition at 72 h, 34.9 µM",[12],0%
same,viability at 50 µM,Jurkat [13],87%
same,"viability at 24 h, 1 µM",[14],109%
same,inhibition of growth at 34.9 µM,[15],0%
same,inhibition of growth at 34.9 µM,T47D [16],5%
CCOC(=O)c1nnc2n(c1=O)CCN2c1ccc(OC)cc1,viability at 100 µM,Jurkat [2],110%
same,"viability at 24 h, 50 µM",[6],100%
same,viability at 1 µM,Jurkat [7],118%
same,"viability at 24 h, 100 µM",[10],97%
same,viability at 50 µM,Jurkat [13],110%
same,"viability at 24 h, 1 µM",[14],104%
NNC(=O)c1nnc2n(c1=O)CCN2c1ccccc1,inhibition of growth at 183.6 µM,T47D [17],9%
same,viability at 100 µM,Jurkat [2],33%
same,inhibition of growth at 36.7 µM,T47D [18],4%
same,IC50,SiHa [19],> 100 µM
same,"inhibition at 72 h, 183.6 µM",[20],20%
same,inhibition of growth at 36.7 µM,[21],0%
same,IC50,Jurkat [22],85.5 µM
same,"viability at 24 h, 50 µM",[6],83%
same,viability at 1 µM,Jurkat [7],89%
same,"viability at 24 h, 100 µM",[10],82%
same,inhibition of growth at 183.6 µM,[23],15%
same,viability at 50 µM,Jurkat [13],82%
same,"viability at 24 h, 1 µM",[14],82%
same,"inhibition at 72 h, 183.6 µM",[24],0%
same,"inhibition at 72 h, 36.7 µM",[25],16%
same,IC50,[26],> 100 µM
same,IC50,T47D [27],> 100 µM
same,inhibition of growth at 36.7 µM,SiHa [28],0%
same,Activity,Mus musculus,Non-toxic
same,inhibition of growth at 183.6 µM,SiHa [29],0%
same,growth inhibition (GI),Vero [30],2%
CCOC(=O)c1nnc2n(c1=O)CCN2c1ccc(C)cc1,viability at 100 µM,Jurkat [2],93%
same,"viability at 24 h, 50 µM",[6],87%
same,viability at 1 µM,Jurkat [7],83%
same,"viability at 24 h, 100 µM",[10],82%
same,viability at 50 µM,Jurkat [13],89%
same,"viability at 24 h, 1 µM",[14],91%
